Source: PMC4651454 (Journal of virology & antiviral research, 2014)

Tests used:
[1] = system: BM4-5 FEO (genotype 1b) replicon; test: Synergy of 1,25; type: cell-based, hepatitis C virus
[2] = system: HCV infected Huh7.5.1 cells; test: RT-qPCR of selected genes in HCV infected cells; type: cell-based, human; settings: 10 μM, over IFN-α treated cells (p=0.032)
Procedure, shortened: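 HCV-infected Huh7.5.1 cells were prepared as for the microarray and treated for 6 or 72 h with 1,25(OH)2D3 (4 or 10 µM) and IFN-α (1 or 10 IU/mL), alone or combined. Cultures were run in triplicate. RNA was reverse-transcribed and measured by TaqMan RT-qPCR in duplicate reactions, normalized to GAPDH. Fold change versus untreated infected culture was calculated by 2^-ΔΔCt. Means with 1 standard deviation were compared by Student t-test.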

[3] = system: Huh7.5.1 cells; test: in vitro; type: cell-based; settings: human, 120 h
[4] = in vitro; type: cell-based; settings: human, CC50 μM (±S.D)
[5] = system: JC1-Luc2a (infection); test: JC1-Luc2a infectious virus luciferase assay; type: cell-based; settings: Hepatitis C virus
[6] = system: Huh7.5.1 cells; test: Microarray gene expression; type: cell-based, human
Procedure, shortened: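 Huh7.5.1 cells were JC1-Luc2a-transfected or mock-transfected, cultured 4 days, then plated. 1,25(OH)2D3 was added at staggered times to give 6, 12, 24, 72 or 120 h exposures, with RNA harvested at 120 h (day 9). Biotinylated cRNA (250 ng total RNA input; 750 ng hybridized) was run on HumanHT-12 v4 chips, 18-20 h at 58°C, with Cy3 detection. Data were LOESS-normalized and compared against uninfected untreated cells.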

[7] = system: JC1-Luc2a (electroporation); test: JC1-Luc2a transfected; type: cell-based; settings: Hepatitis C virus
[8] = system: HCV core protein; test: HCV core protein immunoblot in JC1-Luc2a electroporated Huh7.5.1 cells; type: cell-based, hepatitis C virus; settings: 10 μM 1,25(OH)2D3, 10 IU/mL IFN-α, 72 hours, compared to untreated cells
Procedure, shortened: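 Huh7.5.1 cells electroporated with JC1-Luc2a were incubated for 72 h without drug, with 10 µM 1,25(OH)2D3, with 10 IU/mL IFN-α, or with both. Confluent plates were trypsinized, counted and lysed in equal RIPA volumes. Each condition was run in triplicate. Lysates were run on 12% Bis-Tris SDS-PAGE and transferred to nitrocellulose. Core (anti-core, epitope aa 7-50) and β-actin were detected with goat anti-mouse IgG, and band density was quantified.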

[9] = system: HCV; settings: ref 23 (Matsumura et al.); cited from earlier work
[10] = system: full-length genotype 1b replicon; settings: ref 20 (Yano et al.); cited from earlier work
[11] = system: HCV genotype 1 patients; settings: supplemented group, HCV genotype 1, PEG-IFN/RBV; controls 42%, P<0.001; cited from earlier work

Row | Compound | CC50 [3] | CC50 at 72 h [4] | EC50 ([5]; 72 h) | EC50 ([5]; 120 h) | EC50 ([7]; 72 h) | EC50 ([7]; 120 h) | HCV core protein expression by immunoblot [8] | further results
1 | C=C1/C(=C\C=C2/CCC[C@]3(C)[C@@H]([C@H](C)CCCC(C)(C)O)CC[C@@H]23)C[C@@H](O)C[C@@H]1O [1,25(OH)2D3, 1,25-dihydroxyvitamin D3] | 22.8 µM | 17.3 µM | 1.19 µM | 1.07 µM | 2.92 µM | 2.95 µM | Mild reduction | EC50 ([1]; Hepatitis C virus, GETYPE1B, BM4-5, read-out: EC50 (used for synergy dosing)): 1 µM; HIF1a mRNA expression, RT-qPCR [2]: up-regulation; HIF1a expression ([6]; HCV naïve cells): strongly up regulated; GPR37 expression ([6]; progressive in vitro exposure): markedly up regulated; CCL20 gene expression ([6]; shortly after treatment): higher gene expression; SLC30A10 expression ([6]; uninfected and infected cells): increased
2 | C=C1CC[C@H](O)C/C1=C/C=C1\CCC[C@]2(C)[C@@H]([C@H](C)CCCC(C)(C)O)CC[C@@H]12 [25(OH) D3] |  |  |  |  |  |  |  | Inhibition of HCV in culture (in words) [9]: inhibited HCV in culture
3 | C=C1CC[C@H](O)C/C1=C/C=C1\CCC[C@]2(C)[C@@H]([C@H](C)/C=C/[C@H](C)C(C)C)CC[C@@H]12 [Vitamin D2] | 41.9 µM | 53.9 µM | 5.72 µM | 4.41 µM | 18.6 µM | 21.4 µM |  | EC50, inhibition of HCV RNA replication [10]: 1.6 µg/mL
4 | C=C1CC[C@H](O)C/C1=C/C=C1\CCC[C@]2(C)[C@@H]([C@H](C)CCCC(C)C)CC[C@@H]12 [Vitamin D3] | 54.9 µM | 50.3 µM | 3.44 µM | 2.78 µM | 13 µM | 12.6 µM |  | 
5 | C=C1CC[C@H](O)C/C1=C/C=C1\CCC[C@]2(C)[C@@H]([C@H](C)/C=C/[C@H](C)C(C)C)CC[C@@H]12 [vitamin D] |  |  |  |  |  |  |  | SVR rate [11]: 86%
6 | IFN-α |  |  |  |  |  |  | Mild reduction | EC50 (used for synergy dosing) ([1]; BM4-5 FEO genotype 1b replicon): 1 IU/mL
